According to ChEMBL document CHEMBL1240405, “Activity of a new cephalosporin, CXA-101 (FR264205), against beta-lactam-resistant Pseudomonas aeruginosa mutants selected in vitro and after antipseudomonal treatment of intensive care unit patients” (2010):
In brackets after ≈: the same amount, converted by molar mass.

Tests used:
Type in all cases: functional
[1] = system: Pseudomonas aeruginosa; test: Antimicrobial activity against beta-lactam resistant Pseudomonas aeruginosa PAO1 deficient in ampD, […] gene selected in vitro after antipseudomonal treatment of intensive care unit patient by broth microdilution method
How it was run: (§1)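 Broth microdilution MICs per CLSI M100-S18, over 0.12 to 256 μg/ml. Strains are PAO1 and its mutants. oprD mutants were selected overnight on Mueller-Hinton agar with 4 μg/ml imipenem, passaged antibiotic-free, then confirmed by oprD amplification and sequencing. PAO1 and ATCC 27853 were run alongside as quality controls.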

[2] = system: Pseudomonas aeruginosa; test: Antimicrobial activity against beta-lactam resistant Pseudomonas aeruginosa PAOD2 harboring oprD spontaneous mutant and deficient in ampD gene by selected in vitro after antipseudomonal treatment of intensive care unit patient by broth microdilution method; how it was run: as §1
[3] = system: Pseudomonas aeruginosa; test: Antimicrobial activity against beta-lactam resistant Pseudomonas aeruginosa PAOD1 harboring oprD spontaneous mutant selected in vitro after antipseudomonal treatment of intensive care unit patient by broth microdilution method; how it was run: as §1
[4] = system: Pseudomonas aeruginosa; test: Antimicrobial activity against beta-lactam resistant Pseudomonas aeruginosa PAO1 deficient in ampD and ampDh3 gene selected in vitro after antipseudomonal treatment of intensive care unit patient by broth microdilution method; how it was run: as §1
[5] = system: Pseudomonas aeruginosa; test: Antimicrobial activity against beta-lactam resistant Pseudomonas aeruginosa PAO1 deficient in ampD gene selected in vitro after antipseudomonal treatment of intensive care unit patient by broth microdilution method; how it was run: as §1
[6] = system: Pseudomonas aeruginosa; test: Antimicrobial activity against beta-lactam resistant Pseudomonas aeruginosa PA01 deficient in dacB gene by broth microdilution method; how it was run: as §1
[7] = system: Pseudomonas aeruginosa; test: Antimicrobial activity against beta-lactam resistant Pseudomonas aeruginosa PAO1 by broth microdilution method; how it was run: as §1
[8] = system: Pseudomonas aeruginosa; test: Antimicrobial activity against beta-lactam resistant Pseudomonas aeruginosa PAOD1 harboring oprD spontaneous mutant and deficient in ampD gene selected in vitro after antipseudomonal treatment of intensive care unit patient by broth microdilution method; how it was run: as §1
[9] = system: Pseudomonas aeruginosa; test: Antimicrobial activity against beta-lactam resistant Pseudomonas aeruginosa PAOD2 harboring oprD spontaneous mutant and deficient in dacB gene selected in vitro after antipseudomonal treatment of intensive care unit patient by broth microdilution method; how it was run: as §1
[10] = system: Pseudomonas aeruginosa; test: Antimicrobial activity against beta-lactam resistant beta-lactam resistant Pseudomonas aeruginosa PAOD3 harboring oprD spontaneous mutant and deficient in ampD gene selected in vitro after antipseudomonal treatment of intensive care unit patient by broth microdilution method; how it was run: as §1
[11] = system: Pseudomonas aeruginosa; test: Antimicrobial activity against beta-lactam resistant Pseudomonas aeruginosa PAOD3 harboring oprD spontaneous mutant selected in vitro after antipseudomonal treatment of intensive care unit patient by broth microdilution method; how it was run: as §1
[12] = system: Pseudomonas aeruginosa; test: Antimicrobial activity against beta-lactam resistant Pseudomonas aeruginosa PAOD1 harboring oprD spontaneous mutant and deficient in dacB gene selected in vitro after antipseudomonal treatment of intensive care unit patient by broth microdilution method; how it was run: as §1
[13] = system: Pseudomonas aeruginosa; test: Antimicrobial activity against beta-lactam resistant Pseudomonas aeruginosa PAOD2 harboring oprD spontaneous mutant selected in vitro after antipseudomonal treatment of intensive care unit patient by broth microdilution method; how it was run: as §1
[14] = system: Pseudomonas aeruginosa; test: Antimicrobial activity against beta-lactam resistant Pseudomonas aeruginosa PAOD3 harboring oprD spontaneous mutant and deficient in dacB gene selected in vitro after antipseudomonal treatment of intensive care unit patient by broth microdilution method; how it was run: as §1
[15] = system: Pseudomonas aeruginosa; test: Antimicrobial activity against beta-lactam resistant Pseudomonas aeruginosa PAO1 deficient in ampD and dacB gene selected in vitro after antipseudomonal treatment of intensive care unit patient by broth microdilution method; how it was run: as §1
[16] = system: Pseudomonas aeruginosa; test: Antimicrobial activity against Pseudomonas aeruginosa clinical isolate assessed as resistant isolates selected in vitro after antipseudomonal treatment of intensive care unit patient by CLSI method
[17] = system: Pseudomonas aeruginosa; test: Antimicrobial activity against meropenem resistant Pseudomonas aeruginosa clinical isolate selected in vitro after antipseudomonal treatment of intensive care unit patient by broth microdilution method
How it was run: (§2)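 MICs by standard CLSI broth microdilution (M100-S18) at 0.12 to 256 μg/ml. The isolates are sequential P. aeruginosa isolates that emerged during antipseudomonal therapy of patients in a Spanish ICU (2002–2003). P. aeruginosa PAO1 and ATCC 27853 were run in parallel for quality control.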

[18] = system: Pseudomonas aeruginosa; test: Antimicrobial activity against cefipime resistant Pseudomonas aeruginosa overexpressing MexXY-OprM gene by microdilution method
[19] = system: Pseudomonas aeruginosa; test: Antimicrobial activity against Pseudomonas aeruginosa by after 18-20 hrs agar dilution method
[20] = system: Pseudomonas aeruginosa; test: Antimicrobial activity against cefipime resistant Pseudomonas aeruginosa by microdilution method
[21] = system: Pseudomonas aeruginosa; test: Antimicrobial activity against Imipenem resistant Pseudomonas aeruginosa clinical isolate selected in vitro after antipseudomonal treatment of intensive care unit patient by broth microdilution method; how it was run: as §2
[22] = system: Pseudomonas aeruginosa; test: Antimicrobial activity against PIP-tazobactam resistant Pseudomonas aeruginosa clinical isolate selected in vitro after antipseudomonal treatment of intensive care unit patient by broth microdilution method; how it was run: as §2
[23] = system: Pseudomonas aeruginosa; test: Antimicrobial activity against cefipime resistant Pseudomonas aeruginosa clinical isolate selected in vitro after antipseudomonal treatment of intensive care unit patient by broth microdilution method; how it was run: as §2
[24] = system: Pseudomonas aeruginosa; test: Antimicrobial activity against metallo beta-lactamase producing Pseudomonas aeruginosa isolates
[25] = system: Pseudomonas aeruginosa; test: Antimicrobial activity against Pseudomonas aeruginosa clinical isolate selected in vitro after antipseudomonal treatment of intensive care unit patient by broth microdilution method; how it was run: as §2
[26] = system: Pseudomonas aeruginosa; test: Antimicrobial activity against Pseudomonas aeruginosa AmpC overexpressing clinical isolate selected in vitro after antipseudomonal treatment of intensive care unit patient by broth microdilution method; how it was run: as §2
[27] = system: Pseudomonas aeruginosa; test: Antimicrobial activity against ciprofloxacin resistant Pseudomonas aeruginosa clinical isolate selected in vitro after antipseudomonal treatment of intensive care unit patient by broth microdilution method; how it was run: as §2
[28] = system: Pseudomonas aeruginosa; test: Antimicrobial activity against multidrug resistant Pseudomonas aeruginosa clinical isolate selected in vitro after antipseudomonal treatment of intensive care unit patient by broth microdilution method; how it was run: as §2
[29] = system: Pseudomonas aeruginosa; test: Antimicrobial activity against extended spectrum beta-lactamase producing Pseudomonas aeruginosa isolates by broth microdilution method
[30] = system: Pseudomonas aeruginosa; test: Antimicrobial activity against pan-beta-lactam resistant Pseudomonas aeruginosa clinical isolate selected in vitro after antipseudomonal treatment of intensive care unit patient by broth microdilution method; how it was run: as §2
[31] = system: Pseudomonas aeruginosa; test: Antimicrobial activity against Ceftazidime resistant Pseudomonas aeruginosa clinical isolate selected in vitro after antipseudomonal treatment of intensive care unit patient by broth microdilution method; how it was run: as §2

## CCN1CCN(C(=O)N[C@@H](C(=O)N[C@@H]2C(=O)N3[C@@H]2SC(C)(C)[C@@H]3C(=O)O)c2ccccc2)C(=O)C1=O [PIPERACILLIN]
[1]
  MIC: 64 µg/mL (≈ 124 µM)
[2]
  MIC: 32 µg/mL (≈ 61.8 µM)
[3]
  MIC: > 256 µg/mL
[4]
  MIC: 128 µg/mL (≈ 247 µM)
[5]
  MIC: 16 µg/mL (≈ 30.9 µM)
[6]
  MIC: 64 µg/mL (≈ 124 µM)
[7]
  MIC: 4 µg/mL (≈ 7.73 µM)
[8]
  MIC: 4 µg/mL (≈ 7.73 µM)
[9]
  MIC: 64 µg/mL (≈ 124 µM)
[10]
  MIC: 64 µg/mL (≈ 124 µM)
[11]
  MIC: 4 µg/mL (≈ 7.73 µM)
[12]
  MIC: 64 µg/mL (≈ 124 µM)
[13]
  MIC: 4 µg/mL (≈ 7.73 µM)
[14]
  MIC: 64 µg/mL (≈ 124 µM)
[15]
  MIC: 64 µg/mL (≈ 124 µM)

## CC(C)(O/N=C(\C(=O)N[C@@H]1C(=O)N2C(C(=O)[O-])=C(C[n+]3ccccc3)CS[C@H]12)c1csc(N)n1)C(=O)O [CEFTAZIDIME]
[1]
  MIC: 32 µg/mL (≈ 58.5 µM)
[2]
  MIC: 16 µg/mL (≈ 29.3 µM)
[16]
  Activity: 81%
[3]
  MIC: 2 µg/mL (≈ 3.66 µM)
[4]
  MIC: 32 µg/mL (≈ 58.5 µM)
[5]
  MIC: 8 µg/mL (≈ 14.6 µM)
[6]
  MIC: 32 µg/mL (≈ 58.5 µM)
[7]
  MIC: 2 µg/mL (≈ 3.66 µM)
[8]
  MIC: 16 µg/mL (≈ 29.3 µM)
[9]
  MIC: 32 µg/mL (≈ 58.5 µM)
[10]
  MIC: 16 µg/mL (≈ 29.3 µM)
[11]
  MIC: 2 µg/mL (≈ 3.66 µM)
[12]
  MIC: 32 µg/mL (≈ 58.5 µM)
[13]
  MIC: 2 µg/mL (≈ 3.66 µM)
[14]
  MIC: 32 µg/mL (≈ 58.5 µM)
[15]
  MIC: 128 µg/mL (≈ 234 µM)

## Cn1c(N)c(NC(=O)NCCN)c[n+]1CC1=C(C(=O)O)N2C(=O)[C@@H](NC(=O)/C(=N\OC(C)(C)C(=O)[O-])c3nsc(N)n3)[C@H]2SC1 [CEFTOLOZANE]
[17]
  GM MIC: 0.86 µg/mL
  MIC50: 0.5 µg/mL (≈ 0.75 µM)
  MIC90: 4 µg/mL (≈ 6 µM)
[18]
  MIC: 1 µg/mL (≈ 1.5 µM)
[19]
  Ratio: -0.5
[1]
  MIC: 1 µg/mL (≈ 1.5 µM)
[20]
  MIC: 1 µg/mL (≈ 1.5 µM)
[2]
  MIC: 0.5 µg/mL (≈ 0.75 µM)
[21]
  GM MIC: 0.84 µg/mL
  MIC50: 0.5 µg/mL (≈ 0.75 µM)
  MIC90: 4 µg/mL (≈ 6 µM)
[3]
  MIC: 0.5 µg/mL (≈ 0.75 µM)
[22]
  GM MIC: 1.59 µg/mL
  MIC50: 1 µg/mL
  MIC90: 4 µg/mL
[4]
  MIC: 1 µg/mL (≈ 1.5 µM)
[23]
  GM MIC: 0.91 µg/mL
  MIC50: 1 µg/mL (≈ 1.5 µM)
  MIC90: 4 µg/mL (≈ 6 µM)
[5]
  MIC: 0.5 µg/mL (≈ 0.75 µM)
[24]
  Ratio: 0.25
[6]
  MIC: 1 µg/mL (≈ 1.5 µM)
[25]
  MIC50: 0.5 µg/mL (≈ 0.75 µM)
  MIC80: 0.53 µg/mL (≈ 0.795 µM)
  MIC90: 2 µg/mL (≈ 3 µM)
[7]
  MIC: 0.5 µg/mL (≈ 0.75 µM)
[8]
  MIC: 0.5 µg/mL (≈ 0.75 µM)
[26]
  MIC: 0.71 µg/mL (≈ 1.06 µM)
  MIC50: 1 µg/mL (≈ 1.5 µM)
  MIC90: 4 µg/mL (≈ 6 µM)
[27]
  MIC: 0.88 µg/mL (≈ 1.32 µM)
  MIC50: 1 µg/mL (≈ 1.5 µM)
  MIC90: 4 µg/mL (≈ 6 µM)
[28]
  MIC: 1.83 µg/mL (≈ 2.74 µM)
[9]
  MIC: 0.5 µg/mL (≈ 0.75 µM)
[10]
  MIC: 0.5 µg/mL (≈ 0.75 µM)
[11]
  MIC: 0.5 µg/mL (≈ 0.75 µM)
[12]
  MIC: 0.5 µg/mL (≈ 0.75 µM)
[29]
  MIC: > 8 µg/mL
[13]
  MIC: 0.5 µg/mL (≈ 0.75 µM)
[14]
  MIC: 0.5 µg/mL (≈ 0.75 µM)
[30]
  MIC: 2.53 µg/mL (≈ 3.79 µM)
[15]
  MIC: 2 µg/mL (≈ 3 µM)
[31]
  GM MIC: 0.94 µg/mL
  MIC50: 1 µg/mL (≈ 1.5 µM)
  MIC90: 4 µg/mL (≈ 6 µM)

## C[C@H]1[C@H](NC(=O)/C(=N\OC(C)(C)C(=O)O)c2csc(N)n2)C(=O)N1S(=O)(=O)O [AZTREONAM]
[1]
  MIC: 32 µg/mL (≈ 73.5 µM)
[4]
  MIC: 32 µg/mL (≈ 73.5 µM)
[6]
  MIC: 32 µg/mL (≈ 73.5 µM)
[7]
  MIC: 4 µg/mL (≈ 9.19 µM)
[8]
  MIC: 8 µg/mL (≈ 18.4 µM)
[9]
  MIC: 32 µg/mL (≈ 73.5 µM)
[10]
  MIC: 8 µg/mL (≈ 18.4 µM)
[11]
  MIC: 4 µg/mL (≈ 9.19 µM)
[12]
  MIC: 32 µg/mL (≈ 73.5 µM)
[13]
  MIC: 4 µg/mL (≈ 9.19 µM)
[14]
  MIC: 32 µg/mL (≈ 73.5 µM)
[15]
  MIC: 128 µg/mL (≈ 294 µM)
